ChEMBL document CHEMBL1131041 (J Med Chem, 1998)

What was measured:
[1] = molecular target: T1, Delta-type opioid receptor (Rattus norvegicus, UniProt P33533); test: Displacement of [3H]DADLE from Opioid receptor delta 1 of rat brain membranes (DAMGO quenching mu receptor); format: cell membranes, Membrane
How it was run: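 Rat brain membranes labelled with [3H]DADLE. Incubation 3–4 h at 25 °C in 10 mM Tris-HCl pH 7.4 with 100 mM choline chloride, 3 mM MnCl2, 100 nM DAMGO (μ block) and protease inhibitors. Levallorphan 20 μM for nonspecific binding. 8–10 concentrations, duplicate runs.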

[2] = Relative affinity for guinea pig kappa1 and rat delta receptors
[3] = molecular target: T2, Kappa-type opioid receptor (Cavia porcellus, UniProt P41144); test: Displacement of [3H]U-69593 from Opioid receptor kappa 1 of guinea pig brain membranes (pretreated with BIT and FIT to block mu and delta sites)
T2 sequence (P41144 whole entry): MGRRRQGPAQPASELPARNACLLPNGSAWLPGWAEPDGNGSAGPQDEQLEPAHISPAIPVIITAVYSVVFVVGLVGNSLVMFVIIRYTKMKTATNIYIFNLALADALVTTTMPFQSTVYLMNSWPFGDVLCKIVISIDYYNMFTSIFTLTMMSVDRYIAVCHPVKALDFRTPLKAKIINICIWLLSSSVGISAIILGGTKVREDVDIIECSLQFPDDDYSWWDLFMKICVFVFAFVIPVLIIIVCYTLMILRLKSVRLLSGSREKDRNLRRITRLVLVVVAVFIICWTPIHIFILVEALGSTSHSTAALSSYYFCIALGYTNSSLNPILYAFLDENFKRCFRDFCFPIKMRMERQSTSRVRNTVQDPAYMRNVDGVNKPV
How it was run: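 Guinea pig brain membranes pretreated with BIT and FIT, labelled with [3H]U69,593. Incubation 4–6 h at 25 °C in 50 mM Tris-HCl pH 7.4 with protease inhibitors and 1 μg/mL captopril. Nonspecific binding with 1 μM U69,593. 8–10 concentrations, twice.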

[4] = molecular target: T1, Delta-type opioid receptor; test: Displacement of [3H]DADLE from morphine-sensitive Opioid receptor delta 1 (presence of 300 nM DELT-II) of rat brain membranes; format: cell membranes, Membrane
How it was run: (§1)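 Rat brain membranes pretreated with (+)-trans-[…], labelled with 2.0 nM [3H]DADLE, plus 50 nM morphine (δcx-2) or 300 nM DELT-II (δcx-1). Incubation 4–6 h at 25 °C in 10 mM Tris-HCl pH 7.4 with 100 mM NaCl, 3 mM MnCl2, 2 μM GTP, 5 mM 2-mercaptoethanol and protease inhibitors. 8–10 concentrations, twice.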

[5] = molecular target: T1, Delta-type opioid receptor; test: Displacement of [3H]DADLE from morphine-insensitive Opioid receptor delta 1 (presence of 50 nM morphine) of rat brain membranes; format: cell membranes, Membrane; how it was run: as §1
[6] = molecular target: T2, Kappa-type opioid receptor; test: Displacement of [125I]OXY from Opioid receptor kappa 2b of guinea pig brain membranes (pretreated with BIT(mu) and FIT(delta) and in the presence of (-)U50,488)
How it was run: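 Guinea pig brain membranes depleted of μ/δ sites by BIT and FIT, labelled with 0.01 nM [125I]IOXY in presence of 5 μM (−)U50,488. Incubation 4–6 h at 4 °C in 50 mM Tris-HCl pH 7.4 with 10 mM NaCl, protease inhibitors and 1 μg/mL captopril.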

Mu-type opioid receptor = Mu-type opioid receptor (Rattus norvegicus, UniProt P33535); test: Displacement of [3H]DAMGO from Opioid receptor mu 1 of rat brain membranes; format: cell membranes, Membrane
Chain of Mu-type opioid receptor (P33535 whole entry): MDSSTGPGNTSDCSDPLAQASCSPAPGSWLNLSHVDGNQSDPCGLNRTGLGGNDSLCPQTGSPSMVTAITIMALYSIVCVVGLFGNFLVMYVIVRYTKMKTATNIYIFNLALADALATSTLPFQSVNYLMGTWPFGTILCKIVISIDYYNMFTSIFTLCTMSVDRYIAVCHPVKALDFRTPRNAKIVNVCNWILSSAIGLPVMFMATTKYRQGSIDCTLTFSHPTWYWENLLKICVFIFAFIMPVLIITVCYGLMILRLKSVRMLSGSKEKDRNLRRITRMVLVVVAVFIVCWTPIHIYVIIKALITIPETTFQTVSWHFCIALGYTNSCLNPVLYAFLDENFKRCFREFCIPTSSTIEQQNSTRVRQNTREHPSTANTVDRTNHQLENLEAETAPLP
How it was run: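 Rat brain membranes labelled with [3H]DAMGO. Incubation 4 h at 25 °C in 50 mM Tris-HCl pH 7.4 with protease inhibitor cocktail. Nonspecific binding defined with 20 μM levallorphan. 8–10 test concentrations, run twice; IC50 and slope factor derived.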

[7] = molecular target: Opioid receptors; mu & delta (Rattus norvegicus) (UniProt P33533+P33535); test: Relative affinity for mu and delta receptors in rat brain membranes; format: cell membranes
Chain of Opioid receptors; mu & delta (Rattus norvegicus) (P33533 whole entry, looked up): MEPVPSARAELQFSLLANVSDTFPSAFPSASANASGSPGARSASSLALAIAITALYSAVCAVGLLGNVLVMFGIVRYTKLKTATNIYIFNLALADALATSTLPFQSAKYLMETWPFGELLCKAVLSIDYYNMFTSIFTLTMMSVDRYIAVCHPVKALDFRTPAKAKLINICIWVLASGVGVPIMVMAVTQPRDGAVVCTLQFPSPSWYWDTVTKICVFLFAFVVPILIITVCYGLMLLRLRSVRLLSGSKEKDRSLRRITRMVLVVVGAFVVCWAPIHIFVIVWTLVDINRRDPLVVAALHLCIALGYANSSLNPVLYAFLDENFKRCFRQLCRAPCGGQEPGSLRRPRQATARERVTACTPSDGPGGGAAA
Chain of Opioid receptors; mu & delta (Rattus norvegicus) (P33535 whole entry, looked up): as the sequence (P33535 whole entry) above

Cavia porcellus [8] = organism: Cavia porcellus; test: (§2) Partial agonist activity expressed as inhibition of contraction of guinea pig ileal longitudinal muscle myenteric plexus (GPI) at 1 uM conc.; format: functional, organism-based; settings: Muscle tissue
How it was run: (§3)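 Agonist action on electrically driven tissues at 37 °C: GPI (1 g tension, 0.4-ms pulses) and Mg-free MVD (0.5 g, 2-ms pulses), 0.1 Hz. Percent inhibition of contraction height read 10 min after 1 μM compound; for stronger agonists, IC50 from concentration–response curves (2–4 tissues, nonlinear least squares). Selectivity = GPI IC50/MVD IC50.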

[9] = molecular target: Opioid receptors; mu & delta (Homo sapiens) (UniProt P41143+P35372); test: IC50 selectivity for mu receptor of guinea pig Ileum (GPI) and delta receptor of delta opioid receptor of mouse vas deferens (MVD) smooth muscle preparation; format: tissue-based; how it was run: as §3
Chain of Opioid receptors; mu & delta (Homo sapiens) (P35372 whole entry, looked up): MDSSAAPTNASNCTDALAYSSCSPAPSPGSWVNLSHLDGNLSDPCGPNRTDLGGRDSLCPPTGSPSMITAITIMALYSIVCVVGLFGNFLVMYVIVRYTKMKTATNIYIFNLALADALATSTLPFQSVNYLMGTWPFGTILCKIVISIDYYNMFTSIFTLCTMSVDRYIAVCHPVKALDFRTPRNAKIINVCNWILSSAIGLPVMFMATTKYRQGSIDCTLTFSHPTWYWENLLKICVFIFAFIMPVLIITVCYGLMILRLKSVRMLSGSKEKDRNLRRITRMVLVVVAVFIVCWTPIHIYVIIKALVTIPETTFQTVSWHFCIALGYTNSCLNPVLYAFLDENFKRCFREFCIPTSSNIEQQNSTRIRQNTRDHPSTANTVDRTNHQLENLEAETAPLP
Chain of Opioid receptors; mu & delta (Homo sapiens) (P41143 whole entry, looked up): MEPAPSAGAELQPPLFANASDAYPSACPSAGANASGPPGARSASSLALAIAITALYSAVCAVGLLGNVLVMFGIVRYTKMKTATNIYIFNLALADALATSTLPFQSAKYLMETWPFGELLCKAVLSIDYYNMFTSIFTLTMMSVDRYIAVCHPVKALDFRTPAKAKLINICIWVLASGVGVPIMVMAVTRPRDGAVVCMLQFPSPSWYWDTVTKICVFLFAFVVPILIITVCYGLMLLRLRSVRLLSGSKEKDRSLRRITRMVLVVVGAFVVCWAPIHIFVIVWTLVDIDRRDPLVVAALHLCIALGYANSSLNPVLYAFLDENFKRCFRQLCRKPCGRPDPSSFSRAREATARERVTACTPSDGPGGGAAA

Mus musculus [10] = organism: Mus musculus; test: (§4) Partial agonist activity expressed as inhibition of contraction of mouse vas deferens (MVD) smooth muscle at 1 uM conc.; format: functional, organism-based; settings: Muscle tissue; how it was run: as §3
[11] = molecular target: Delta-type opioid receptor (Mus musculus) (UniProt P32300); test: Displacement of DPDPE from Opioid receptor delta 1 of mouse vas deferens (MVD)smooth muscle
Chain of Delta-type opioid receptor (Mus musculus) (P32300 whole entry): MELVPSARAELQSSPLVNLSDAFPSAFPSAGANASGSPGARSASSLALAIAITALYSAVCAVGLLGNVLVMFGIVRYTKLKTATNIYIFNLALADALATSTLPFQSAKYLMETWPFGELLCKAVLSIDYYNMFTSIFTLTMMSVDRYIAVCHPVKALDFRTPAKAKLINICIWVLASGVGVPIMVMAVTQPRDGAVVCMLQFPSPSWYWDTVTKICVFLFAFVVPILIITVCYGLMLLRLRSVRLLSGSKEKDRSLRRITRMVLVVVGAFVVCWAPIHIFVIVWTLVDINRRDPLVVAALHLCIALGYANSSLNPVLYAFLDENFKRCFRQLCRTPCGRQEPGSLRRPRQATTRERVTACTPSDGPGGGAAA
How it was run: (§5)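 Mouse vas deferens (male ICR, 25–40 g) in Mg-free oxygenated Krebs at 37 °C, 0.5 g tension; transmural 0.1 Hz, 2-ms pulses, supramaximal voltage. Control DPDPE curve first; then 1 μM compound 30 min, 30 min wash, cumulative DPDPE curve (3-min steps) repeated. IC50 ratio = shifted/control IC50; Ke = [antagonist]/(ratio − 1); n ≥ 3.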

[12] = molecular target: Delta-type opioid receptor (Mus musculus) (UniProt P32300); test: Displacement of DPDPE from Opioid receptor delta 1 of mouse vas deferens (MVD) smooth muscle; how it was run: as §5
Cavia porcellus [13] = organism: Cavia porcellus; test: as §2; format: functional, Muscle tissue; how it was run: as §3
Mus musculus [14] = organism: Mus musculus; test: as §4; format: functional, Muscle tissue; how it was run: as §3
Cavia porcellus [15] = organism: Cavia porcellus; test: Binding affinity of compound was measured on electrically stimulated guinea pig ileal longitudinal muscle myenteric plexus (GPI) preparation using PL017 as standard antagonist; format: functional; settings: Muscle tissue
How it was run: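 Electrically stimulated guinea pig ileum longitudinal muscle–myenteric plexus (male Hartley, 250–500 g) in oxygenated Krebs at 37 °C, 1 g tension; 0.1 Hz, 0.4-ms pulses. Tissue preincubated 30 min with 1 μM compound, washed 30 min, then cumulative PL-017 curve repeated. Ke = [antagonist]/(IC50 ratio − 1); n ≥ 3.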

[16] = Selectivity for mu receptor of guinea pig Ileum (GPI) and delta receptor of delta opioid receptor of mouse vas deferens (MVD) smooth muscle preparation; format: tissue-based
[17] = molecular target: Mu-type opioid receptor (Mus musculus) (UniProt P42866); test: Compound was tested for antagonist activity against Opioid receptor mu 1 on electrically stimulated guinea pig ileal longitudinal muscle myenteric plexus (GPI) using PL017 as antagonist ligand. IC50 ratio = IC50(agonist)/IC50 (control); format: functional; settings: Cavia porcellus; target entry is the homologue from another species
Chain of Mu-type opioid receptor (Mus musculus) (P42866 whole entry): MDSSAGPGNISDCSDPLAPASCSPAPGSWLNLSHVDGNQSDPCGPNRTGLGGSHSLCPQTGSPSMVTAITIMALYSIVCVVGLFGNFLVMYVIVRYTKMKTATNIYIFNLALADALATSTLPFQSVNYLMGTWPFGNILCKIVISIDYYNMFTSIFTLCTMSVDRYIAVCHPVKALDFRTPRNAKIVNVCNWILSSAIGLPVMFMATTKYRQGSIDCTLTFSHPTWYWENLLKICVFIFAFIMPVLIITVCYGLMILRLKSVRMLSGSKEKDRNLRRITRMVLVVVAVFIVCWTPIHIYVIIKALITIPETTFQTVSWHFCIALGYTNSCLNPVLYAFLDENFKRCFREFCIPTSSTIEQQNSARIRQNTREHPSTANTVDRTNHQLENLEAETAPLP
How it was run: (§6)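 Guinea pig ileum longitudinal muscle–myenteric plexus (male Hartley, 250–500 g) in oxygenated Krebs at 37 °C, 1 g tension; 0.1 Hz, 0.4-ms pulses, supramaximal voltage. Control PL-017 curve first; 1 μM compound 30 min, 30 min wash, cumulative PL-017 curve repeated. IC50 ratio = antagonized/unantagonized IC50; n ≥ 3.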

[18] = molecular target: Mu-type opioid receptor (Mus musculus) (UniProt P42866); test: Compound was tested for antagonist activity against dOpioid receptor mu 1 on electrically stimulated guinea pig ileal longitudinal muscle myenteric plexus (GPI) using PL017as standard antagonist; e denotes 'the agonist effects precluded the determination of antagonist effects'; format: functional; settings: Cavia porcellus; filed as agonist; target entry is the homologue from another species; how it was run: as §6
[19] = molecular target: Delta-type opioid receptor (Mus musculus) (UniProt P32300); test: Compound was tested for antagonist activity against Opioid receptor delta 1 on mouse vas deferens (MVD) smooth muscle preparation using DPDPE as antagonist ligand; e denotes the agonist effects precluded the determination of antagonist effects; format: functional; settings: filed as agonist; how it was run: as §5
[20] = molecular target: Delta-type opioid receptor (Mus musculus) (UniProt P32300)
Mus musculus [21] = organism: Mus musculus; settings: Muscle tissue

T1 sequence (P33533 whole entry): as the sequence (P33533 whole entry, looked up) above

| SMILES | Ki [1] [nM] | Selectivity ratio [2] | Ki [3] [nM] | Ki [4] [nM] | Ki [5] [nM] | Ki [6] [nM] | Ki (Mu-type opioid receptor) [nM] | Selectivity ratio [7] | Ke [11] [nM] | Ratio [12] | Max response (Cavia porcellus [13]) [%] | Max response (Mus musculus [14]) [%] | Ke (Cavia porcellus [15]) [nM] | Selectivity ratio [16] | Ratio [17] | other results |
| --- | --- | --- | --- | --- | --- | --- | --- | --- | --- | --- | --- | --- | --- | --- | --- | --- |
| Oc1ccc2c3c1OC1c4[nH]c5c(OCc6ccccc6)cccc5c4C[C@@]4(O)[C@@H](C2)N(CC2CC2)CC[C@]314 (stereo partly drawn) | 3.1 | 83 | 258 | 73.3 | 2.5 | 112 | 159 | 51 | 1.7 | 610 | – | – | – | – | – | IC50 (Cavia porcellus [8]): 1700 nM; Selectivity ratio [9]: 0.18; IC50 (Mus musculus [10]): 9500 nM |
| Oc1ccc2c3c1O[C@H]1c4[nH]c5ccccc5c4C[C@@]4(O)[C@@H](C2)N(CC2CC2)CC[C@]314 [NALTRINDOLE] | 0.29 | – | 34.1 | 12.3 | 0.24 | 19.9 | – | – | 0.49 | – | 18 | 16 | 43 | – | – | – |
| Oc1ccc2c3c1OC1c4[nH]c5c(Oc6ccccc6)cccc5c4C[C@@]4(O)[C@@H](C2)N(CC2CC2)CC[C@]314 (stereo partly drawn) | 0.71 | 47 | 33.6 | 18.7 | 0.61 | 56.8 | 34.2 | 48 | 0.25 | 4000 | – | – | – | – | – | IC50 (Cavia porcellus [8]): 450 nM; Selectivity ratio [9]: 0.11; IC50 (Mus musculus [10]): 4100 nM |
| Oc1ccc2c3c1OC1c4[nH]c5ccc(Oc6ccccc6)cc5c4C[C@@]4(O)[C@@H](C2)N(CC2CC2)CC[C@]314 (stereo partly drawn) | 17.9 | 4 | 75.2 | 204 | 4.9 | 199 | 292 | 16 | 11 | 93 | 8 | 11 | 770 | 70 | – | – |
| Oc1ccc2c3c1OC1c4[nH]c5ccc(OCc6ccccc6)cc5c4C[C@@]4(O)[C@@H](C2)N(CC2CC2)CC[C@]314 (stereo partly drawn) | 4.4 | 19 | 82.1 | 14.9 | 1.7 | 85.8 | 81 | 18 | 4.8 | 210 | 24 | 35 | 560 | 117 | 2.8 | – |
| Oc1ccc2c3c1OC1c4[nH]c5cccc(Oc6ccccc6)c5c4C[C@@]4(O)[C@@H](C2)N(CC2CC2)CC[C@]314 (stereo partly drawn) | 67.9 | 19 | 1310 | 395 | 114 | 353 | 1430 | 21 | 17 | – | 28 | 27 | 590 | 35 | 2.7 | – |
| Oc1ccc2c3c1OC1c4[nH]c5cccc(-c6ccccc6)c5c4C[C@@]4(O)[C@@H](C2)N(CC2CC2)CC[C@]314 (stereo partly drawn) | 52.4 | 57 | 2970 | 284 | 127 | 435 | 1510 | 29 | 66 | 16 | 0 | 22 | 710 | 11 | 2.4 | – |
| Oc1ccc2c3c1OC1c4[nH]c5ccc(/C=C/c6ccccn6)cc5c4C[C@@]4(O)[C@@H](C2)N(CC2CC2)CC[C@]314 (stereo partly drawn) | 3.7 | 5 | 20.1 | 17.4 | 4 | 21.4 | 76 | 21 | – | – | – | – | – | – | – | IC50 (Cavia porcellus [8]): 2600 nM; Selectivity ratio [9]: 12; IC50 (Mus musculus [10]): 220 nM; Ratio [18]: Agonist; Ratio [19]: Agonist |
| Oc1ccc2c3c1OC1c4[nH]c5cccc(OCc6ccccc6)c5c4C[C@@]4(O)[C@@H](C2)N(CC2CC2)CC[C@]314 (stereo partly drawn) | 14.8 | 36 | 539 | 74.1 | 17.2 | 109 | 360 | 24 | – | – | 86 | 70 | – | – | – | – |
| Oc1ccc2c3c1OC1c4[nH]c5c(-c6ccccc6)cccc5c4C[C@@]4(O)[C@@H](C2)N(CC2CC2)CC[C@]314 (stereo partly drawn) | 2.1 | 149 | 312 | 51.4 | 0.46 | 89.9 | 124 | 59 | – | – | 37 | 35 | 310 | 172 | 4.2 | Ke [20]: 1.8 nM |
| Oc1ccc2c3c1OC1c4[nH]c5cc(-c6ccccc6)ccc5c4C[C@@]4(O)[C@@H](C2)N(CC2CC2)CC[C@]314 (stereo partly drawn) | 18 | 35 | 632 | 299 | 14.2 | 660 | 1280 | 71 | 21 | 49 | 2 | 36 | – | – | – | – |
| Oc1ccc2c3c1OC1c4[nH]c5cc(OCc6ccccc6)ccc5c4C[C@@]4(O)[C@@H](C2)N(CC2CC2)CC[C@]314 (stereo partly drawn) | 6.7 | 70 | 470 | 201 | 6.3 | 461 | 676 | 101 | – | 260 | 0 | 25 | – | – | – | Ke (Mus musculus [21]): 3.9 nM |
| Oc1ccc2c3c1OC1c4[nH]c5ccc(-c6ccccc6)cc5c4C[C@@]4(O)[C@@H](C2)N(CC2CC2)CC[C@]314 (stereo partly drawn) | 15.8 | 22 | 354 | 121 | 24.7 | 186 | 165 | 10 | 9.4 | 110 | 0 | 25 | 110 | 12 | – | – |
